# Laboratory results reported in article PMC6923798 (Bioorganic chemistry, 2018).
# Assays:
# [1] = tested on: HL-60(TB); assay: NCI in vitro five dose anticancer assay; format: cell-based, human
# [2] = tested on: MOLT-4; assay: NCI in vitro five dose anticancer assay; format: cell-based, human
# [3] = tested on: RPMI-8226; assay: NCI in vitro five dose anticancer assay; format: cell-based, human
# [4] = tested on: A549/ATCC; assay: NCI in vitro five dose anticancer assay; format: cell-based, human
# [5] = tested on: HOP-62; assay: NCI in vitro five dose anticancer assay; format: cell-based, human
# [6] = tested on: NCI-H226; assay: NCI in vitro five dose anticancer assay; format: cell-based, human
# [7] = tested on: NCI-H522; assay: NCI in vitro five dose anticancer assay; format: cell-based, human
# [8] = tested on: SF-268; assay: NCI in vitro five dose anticancer assay; format: cell-based, human
# [9] = tested on: SF-539; assay: NCI in vitro five dose anticancer assay; format: cell-based, human
# [10] = tested on: SNB-19; assay: NCI in vitro five dose anticancer assay; format: cell-based, human
# [11] = tested on: LOX IMVI; assay: NCI in vitro five dose anticancer assay; format: cell-based, human; conditions: 48 h
# [12] = tested on: MALME-3M; assay: NCI in vitro five dose anticancer assay; format: cell-based, human; conditions: 48 h
# [13] = tested on: MDA-MB-435; assay: NCI in vitro five dose anticancer assay; format: cell-based, human
# [14] = tested on: SK-MEL-28; assay: NCI in vitro five dose anticancer assay; format: cell-based, human
# [15] = tested on: SK-MEL-5; assay: NCI in vitro five dose anticancer assay; format: cell-based, human
# [16] = tested on: IGROV1; assay: NCI in vitro five dose anticancer assay; format: cell-based, human
# [17] = tested on: OVCAR-3; assay: NCI in vitro five dose anticancer assay; format: cell-based, human
# [18] = tested on: ACHN; assay: NCI in vitro five dose anticancer assay; format: cell-based, human; conditions: 48 h
# [19] = tested on: RXF 393; assay: NCI in vitro five dose anticancer assay; format: cell-based, human
# [20] = tested on: TK-10; assay: NCI in vitro five dose anticancer assay; format: cell-based, human
# [21] = tested on: UO-31; assay: NCI in vitro five dose anticancer assay; format: cell-based, human
# [22] = tested on: MCF7; assay: NCI in vitro five dose anticancer assay; format: cell-based, human
# [23] = tested on: BT-549; assay: NCI in vitro five dose anticancer assay; format: cell-based, human
# [24] = tested on: MDA-MB-468; assay: NCI in vitro five dose anticancer assay; format: cell-based, human
# [25] = tested on: full NCI panel of 60 cell lines; assay: NCI in vitro one dose anticancer assay; format: cell-based, human; conditions: 48 h
# Summary of the method: (§1)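 NCI protocol. Test compound added once at 10−5 M to ~60 human tumour lines from nine subpanels. Incubated 48 h at 37 °C, 5% CO2, 95% air, 100% relative humidity. Endpoint by sulforhodamine B protein staining with spectrophotometric absorbance. Growth of treated cells reported as percent of untreated cells.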
# [26] = tested on: K-562 cell line; assay: NCI in vitro one dose anticancer assay; format: cell-based; conditions: Homo sapiens, K562, 48 h, read-out: % growth inhibition
# Summary of the method: as §1
# [27] = tested on: full panel of 58 human tumor cell lines; assay: NCI in vitro five dose anticancer assay, whole panel; format: cell-based; conditions: read-out: GI50 (range over panel)
# [28] = tested on: K-562; assay: MTT anti-proliferative assay; format: cell-based, human; conditions: Homo sapiens, K562, 24 h, read-out: IC50 ± SD, K-562
# [29] = tested on: KG-1a; assay: MTT anti-proliferative assay; format: cell-based, human; conditions: Homo sapiens, KG-1a, 24 h, read-out: IC50 ± SD, KG-1a
# [30] = tested on: Jurkat; assay: MTT anti-proliferative assay; format: cell-based, human; conditions: Homo sapiens, Jurkat, 24 h, read-out: IC50 ± SD, Jurkat
# [31] = tested on: IL-6; assay: IL-6 ELISA in K-562 cells; format: cell-based, human
# Summary of the method: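 K-562 cells exposed 24 h to vehicle (DMSO), test compound at 10 μM or dexamethasone (positive control). IL-6 secreted into cell-free supernatant quantified by human IL-6 ELISA kit. Expressed as % of vehicle control, mean ± SD of three independent experiments, each in triplicate. Time course: in 12-well plates, medium changed when compound (10 μM) added, and media sampled at 0, 1, 4, 8, 12, 24, 48 h.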
smiles,measurement,setting,value
"COc1ccc(C=CC(=O)c2ccc(NC(=O)CSc3nnc(-c4cc(OC)c(OC)c(OC)c4)o3)cc2)cc1 [Compound 8v, N-(4-(3-(4-Methoxyphenyl)acryloyl)phenyl)-2-((5-(3,4,5-trimethoxy-phenyl)-1,3,4-oxadiazol-2-yl)thio)acetamide]",TGI,"[1]; HL-60(TB), Leukemia, five dose, 48 h, SRB",4100 nM
same,GI50,"[1]; Homo sapiens, HL-60, 48 h",2000 nM
same,GI50,"[2]; Homo sapiens, MOLT-4, 48 h",2050 nM
same,TGI,"[2]; MOLT-4, Leukemia, five dose, 48 h, SRB",5270 nM
same,GI50,"[3]; Homo sapiens, RPMI-8226, 48 h",1730 nM
same,TGI,"[3]; RPMI-8226, Leukemia, five dose, 48 h, SRB",4310 nM
same,TGI,"[4]; A549/ATCC, Non-Small Cell Lung Cancer, five dose, 48 h, SRB",3530 nM
same,GI50,"[4]; Homo sapiens, A549, 48 h",1840 nM
same,TGI,"[5]; HOP-62, Non-Small Cell Lung Cancer, five dose, 48 h, SRB",4530 nM
same,GI50,"[5]; Homo sapiens, HOP-62, 48 h",2130 nM
same,GI50,"[6]; Homo sapiens, NCI-H226, 48 h",2670 nM
same,TGI,"[6]; NCI-H226, Non-Small Cell Lung Cancer, five dose, 48 h, SRB",5690 nM
same,GI50,"[7]; Homo sapiens, NCI-H522, 48 h",1550 nM
same,TGI,"[7]; NCI-H522, Non-Small Cell Lung Cancer, five dose, 48 h, SRB",3210 nM
same,GI50,"[8]; Homo sapiens, SF-268, 48 h",1790 nM
same,TGI,"[8]; SF-268, CNS cancer, five dose, 48 h, SRB",3960 nM
same,GI50,"[9]; Homo sapiens, SF-539, 48 h",1640 nM
same,TGI,"[9]; SF-539, CNS cancer, five dose, 48 h, SRB",3030 nM
same,GI50,"[10]; Homo sapiens, SNB-19, 48 h",1780 nM
same,TGI,"[10]; SNB-19, CNS cancer, five dose, 48 h, SRB",3560 nM
same,GI50,[11]; Homo sapiens,320 nM
same,TGI,"[11]; Melanoma, five dose, SRB",1280 nM
same,GI50,"[12]; Homo sapiens, Malme-3M",1680 nM
same,TGI,"[12]; MALME-3M, Melanoma, five dose, SRB",3450 nM
same,GI50,"[13]; Homo sapiens, MDA-MB-435, 48 h",1700 nM
same,TGI,"[13]; MDA-MB-435, Melanoma, five dose, 48 h, SRB",3400 nM
same,GI50,"[14]; Homo sapiens, SK-MEL-28, 48 h",1740 nM
same,TGI,"[14]; SK-MEL-28, Melanoma, five dose, 48 h, SRB",3400 nM
same,GI50,"[15]; Homo sapiens, SK-MEL-5, 48 h",2140 nM
same,TGI,"[15]; SK-MEL-5, Melanoma, five dose, 48 h, SRB",5240 nM
same,GI50,"[16]; Homo sapiens, IGROV-1, 48 h",1540 nM
same,TGI,"[16]; IGROV1, Ovarian Cancer, five dose, 48 h, SRB",3750 nM
same,GI50,"[17]; Homo sapiens, OVCAR-3, 48 h",1780 nM
same,TGI,"[17]; OVCAR-3, Ovarian Cancer, five dose, 48 h, SRB",3380 nM
same,GI50,[18]; Homo sapiens,1720 nM
same,TGI,"[18]; Renal Cancer, five dose, SRB",3220 nM
same,GI50,"[19]; Homo sapiens, RXF 393, 48 h",1740 nM
same,TGI,"[19]; RXF 393, Renal Cancer, five dose, 48 h, SRB",3540 nM
same,GI50,"[20]; Homo sapiens, TK-10, 48 h",1520 nM
same,TGI,"[20]; TK-10, Renal Cancer, five dose, 48 h, SRB",3030 nM
same,GI50,"[21]; Homo sapiens, UO-31, 48 h",1460 nM
same,TGI,"[21]; UO-31, Renal Cancer, five dose, 48 h, SRB",2970 nM
same,GI50,"[22]; Homo sapiens, MCF7, 48 h",1270 nM
same,TGI,"[22]; MCF7, Breast cancer, five dose, 48 h, SRB",3680 nM
same,TGI,"[23]; BT-549, Breast cancer, five dose, 48 h, SRB",2810 nM
same,GI50,"[23]; Homo sapiens, BT-549, 48 h",1400 nM
same,GI50,"[24]; Homo sapiens, MDA-MB-468, 48 h",2100 nM
same,TGI,"[24]; MDA-MB-468, Breast cancer, five dose, 48 h, SRB",5020 nM
same,number of cell lines with complete cell death,"[25]; 10 μM, SRB",45
same,inhibition at 10 µM,"[25]; Homo sapiens, 60 cell, read-out: Mean growth inhibition %",132%
same,inhibition at 10 µM,[26],35.8 to 152%
same,GI50,[27],320 to 11000 nM
same,IC50,[28],1950 ± 180 nM
same,IC50,[29],3450 ± 250 nM
same,IC50,[30],2360 ± 470 nM
same,activity at 10 µM,"[31]; Homo sapiens, K562, 24 h, read-out: IL-6 protein levels (% of control)",20%
same,IL-6 levels after 48 h,"[31]; K-562 cells, 10 μM, time course",still downregulated
same,time of initial downregulation of IL-6 protein levels after treatment,"[31]; K-562 cells, 10 μM, time course 0-48 h",8 h
